Data published in ChEMBL document CHEMBL5344453, “Selective Recognition of c-KIT 1 G-Quadruplex by Structural Tuning of Heteroaromatic Scaffolds and Side Chains” (ACS Med Chem Lett, 2024).

How the values were obtained:
Quadruplex DNA [1] = assay: Stabilization of G-quadruplex h-TELO 5-FAM-TTGGGTTAGGGTTAGGGTTAGGGA-TAMRA-3 (unknown origin) assessed as change in melting temperature at 1 uM incubated for 1 hr in dark condition by FRET-based melting assay; assay type: nucleic-acid assay
Method in brief: (§1)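 FRET melting of dual-fluorophore-tagged oligonucleotides (200 nM) in 60 mM potassium cacodylate buffer, pH 7.4, with ligand at 1 μM; ΔTm taken against the ligand-free oligonucleotide Tm as control.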

Quadruplex DNA [2] = assay: Stabilization of G-quadruplex c-KIT2 5-FAM-GGGCGGGCGCGAGGGAGGGG-TAMRA-3 (unknown origin) assessed as change in melting temperature at 1 uM incubated for 1 hr in dark condition by FRET-based melting assay; assay type: nucleic-acid assay; method in brief: as §1
Quadruplex DNA [3] = assay: Stabilization of calf thymus […] ds DNA 5-FAM-CAATCGGATCGAATTCGATCCGATTG-TAMRA-3 assessed as change in melting temperature at 1 uM incubated for 1 hr in dark condition by FRET-based melting assay; assay type: nucleic-acid assay; conditions: Bos taurus; method in brief: as §1
Quadruplex DNA [4] = assay: Stabilization of G-quadruplex c-MYC 5-FAM-TGGGGAGGGTGGGGAGGGTGGGGAAGG-TAMRA- 3 (unknown origin) assessed as change in melting temperature at 1 uM incubated for 1 hr in dark condition by FRET-based melting assay; assay type: nucleic-acid assay; method in brief: as §1
Quadruplex DNA [5] = assay: Stabilization of G-quadruplex VEGF 5-FAM-CGGGGCGGGCCGGGGGCGGGGT-TAMRA-3 (unknown origin) assessed as change in melting temperature at 1 uM incubated for 1 hr in dark condition by FRET-based melting assay; assay type: nucleic-acid assay; method in brief: as §1
Quadruplex DNA [6] = assay: Stabilization of G-quadruplex BCL2 5-FAM-AGGGGCGGGCGCGGGAGGAAGGGGGCGGGAGCGGGGCTG-TAMRA-3 (unknown origin) assessed as change in melting temperature at 1 uM incubated for 1 hr in dark condition by FRET-based melting assay; assay type: nucleic-acid assay; method in brief: as §1
Quadruplex DNA [7] = assay: Stabilization of G-quadruplex c-KIT1 5-FAM-GGGAGGGCGCTGGGAGGAGGG-TAMRA-3 (unknown origin) assessed as change in melting temperature at 1 uM incubated for 1 hr in dark condition by FRET-based melting assay; assay type: nucleic-acid assay; method in brief: as §1
K562 [8] = assay: Attenuation of proto-oncogene expression in human c-KIT-positive K562 cells assessed as reduction in BCL-2oncogene expression at 4 uM measured after 24 hrs by qRT-PCR analysis relative to control; assay type: functional
Method in brief: (§2)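 K562 leukemia cells treated for 24 h. c-KIT, c-MYC and BCL-2 mRNA measured by qRT-PCR, with each gene normalized to 18s housekeeping gene expression. Reduction expressed relative to untreated cells.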

K562 [9] = assay: Induction of DNA damage in human K562 cells assessed as cells exhibiting DNA damage at 5.5 uM incubated for 24 hrs by DNA damage assay (reference value: 10.8%); assay type: functional
[10] = Reduction of c-MYC oncogene expression in human K562 cells transfected with c-MYC plasmid construct assessed as reduction in luciferase expression at 4 uM measured after 36 hrs by luciferase reporter assay; assay type: functional
Method in brief: (§3)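 K562 cells transfected with luciferase-expressing plasmids carrying the promoter G-quadruplex sequence of c-KIT, c-MYC or BCL-2, then ligand-treated. Relative luciferase expression measured.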

K562 [11] = assay: Attenuation of proto-oncogene expression in human c-KIT-positive K562 cells assessed as reduction in BCL-2oncogene expression at 2 uM measured after 24 hrs by qRT-PCR analysis relative to control; assay type: functional; method in brief: as §2
K562 [12] = assay: Attenuation of proto-oncogene expression in human c-KIT-positive K562 cells assessed as reduction in c-KIT oncogene expression at 4 uM measured after 24 hrs by qRT-PCR analysis relative to control; assay type: functional; method in brief: as §2
K562 [13] = assay: Attenuation of proto-oncogene expression in human c-KIT-positive K562 cells assessed as reduction in c-MYC oncogene expression at 2 uM measured after 24 hrs by qRT-PCR analysis relative to control; assay type: functional; method in brief: as §2
[14] = Reduction of c-KIT oncogene expression in human K562 cells transfected with c-KIT plasmid construct assessed as reduction in luciferase expression at 2 uM measured after 36 hrs by luciferase reporter assay; assay type: functional; method in brief: as §3
K562 [15] = assay: Induction of DNA damage in human K562 cells assessed as cells exhibiting DNA damage at 11 uM incubated for 24 hrs by DNA damage assay (reference value: 10.8%); assay type: functional
K562 [16] = assay: Attenuation of proto-oncogene expression in human c-KIT-positive K562 cells assessed as reduction in c-KIT oncogene expression at 2 uM measured after 24 hrs by qRT-PCR analysis relative to control; assay type: functional; method in brief: as §2
[17] = Reduction of BCL-2 oncogene expression in human K562 cells transfected with BCL-2 plasmid construct assessed as reduction in luciferase expression at 2 uM measured after 36 hrs by luciferase reporter assay; assay type: functional; method in brief: as §3
[18] = Reduction of c-KIT oncogene expression in human K562 cells transfected with c-KIT plasmid construct assessed as reduction in luciferase expression at 4 uM measured after 36 hrs by luciferase reporter assay; assay type: functional; method in brief: as §3
[19] = Reduction of c-KIT protein expression in human K562 cells at 2 uM measured after 24 hrs by Western blotting analysis relative to control; assay type: functional
Method in brief: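 Lysates of treated K562 cells probed by Western blot for c-KIT protein, with GAPDH as housekeeping reference.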

[20] = Reduction of c-MYC oncogene expression in human K562 cells transfected with c-MYC plasmid construct assessed as reduction in luciferase expression at 2 uM measured after 36 hrs by luciferase reporter assay; assay type: functional; method in brief: as §3
[21] = Reduction of BCL-2 oncogene expression in human K562 cells transfected with BCL-2 plasmid construct assessed as reduction in luciferase expression at 4 uM measured after 36 hrs by luciferase reporter assay; assay type: functional; method in brief: as §3

| SMILES | ΔTm (Quadruplex DNA [1]) [°C] | ΔTm (Quadruplex DNA [2]) [°C] | ΔTm (Quadruplex DNA [3]) [°C] | ΔTm (Quadruplex DNA [4]) [°C] | ΔTm (Quadruplex DNA [5]) [°C] | ΔTm (Quadruplex DNA [6]) [°C] | ΔTm (Quadruplex DNA [7]) [°C] | also measured |
| --- | --- | --- | --- | --- | --- | --- | --- | --- |
| NCCn1cc(-c2ccc3[nH]c4ccccc4c3c2)nn1 | < 5.5 | < 5.5 | < 5.5 | < 5.5 | < 5.5 | < 5.5 | < 5.5 |  |
| NCCCCC(N)C(=O)Nc1ccc(-n2cc(-c3ccc4[nH]c5ccccc5c4c3)nn2)cc1 (stereo not drawn) | < 5.5 | < 5.5 | < 5.5 | < 5.5 | < 5.5 | < 5.5 | < 5.5 |  |
| O=C(Nc1ccc(-n2cc(-c3ccc4[nH]c5ccccc5c4c3)nn2)cc1)C1CCCN1 (stereo not drawn) | < 5.5 | < 5.5 | < 5.5 | < 5.5 | < 5.5 | < 5.5 | < 5.5 |  |
| Nc1nc(CC(=O)Nc2nc(CC(=O)NCCCn3cc(-c4ccc5[nH]c6ccccc6c5c4)nn3)cs2)cs1 | < 5.5 | < 5.5 | < 5.5 | < 5.5 | < 5.5 | < 5.5 | < 5.5 |  |
| CN(C)CCCn1cc(-c2ccc3[nH]c4ccccc4c3c2)nn1 | < 5.5 | < 5.5 | < 5.5 | < 5.5 | < 5.5 | < 5.5 | < 5.5 |  |
| C[n+]1ccc(-c2c3nc(c(-c4cc[n+](C)cc4)c4ccc([nH]4)c(-c4cc[n+](C)cc4)c4nc(c(-c5cc[n+](C)cc5)c5ccc2[nH]5)C=C4)C=C3)cc1.[Cl-].[Cl-].[Cl-].[Cl-] [TMPYP4 CHLORIDE] |  |  |  |  |  |  |  | inhibition at 4 µM (K562 [8]): 45%; Activity (K562 [9]): 27.6%; inhibition at 4 µM [10]: 45.3%; inhibition at 2 µM (K562 [11]): 37%; inhibition at 4 µM (K562 [12]): 48%; inhibition at 2 µM (K562 [13]): 11%; inhibition at 2 µM [14]: 20.1%; Activity (K562 [15]): 30.3%; inhibition at 2 µM (K562 [16]): 30%; inhibition at 2 µM [17]: 20.7%; inhibition at 4 µM [18]: 34.1%; inhibition at 2 µM [19]: 10%; inhibition at 2 µM [20]: 24.4%; inhibition at 4 µM [21]: 39.7% |
| Nc1nc(CC(=O)Nc2nc(CC(=O)NCCCn3cc(-c4ccc5oc6ccccc6c5c4)nn3)cs2)cs1 | < 6 | < 6 | < 6 | < 6 | < 6 | < 6 | < 6 |  |
| CN(C)CCCn1cc(-c2ccc3oc4ccccc4c3c2)nn1 | < 6 | < 6 | < 6 | < 6 | < 6 | < 6 | < 6 |  |

The next lines start with results.

| ΔTm (Quadruplex DNA [1]) [°C] | ΔTm (Quadruplex DNA [2]) [°C] | ΔTm (Quadruplex DNA [3]) [°C] | ΔTm (Quadruplex DNA [4]) [°C] | ΔTm (Quadruplex DNA [5]) [°C] | ΔTm (Quadruplex DNA [6]) [°C] | ΔTm (Quadruplex DNA [7]) [°C] | SMILES | also measured |
| --- | --- | --- | --- | --- | --- | --- | --- | --- |
| < 6 | < 6 | < 6 | < 6 | < 6 | < 6 | < 6 | O=C(Nc1ccc(-n2cc(-c3ccc4oc5ccccc5c4c3)nn2)cc1)C1CCCN1 (stereo not drawn) |  |
| < 6 | < 6 | < 6 | < 6 | < 6 | < 6 | < 6 | NCCn1cc(-c2ccc3oc4ccccc4c3c2)nn1 |  |
| < 6 | < 6 | < 6 | < 6 | < 6 | < 6 | < 6 | Nc1ccc(-n2cc(-c3ccc4oc5ccccc5c4c3)nn2)cc1 |  |
| < 6 | < 6 | < 6 | < 6 | < 6 | < 6 | < 6 | NCCCCC(N)C(=O)Nc1ccc(-n2cc(-c3ccc4oc5ccccc5c4c3)nn2)cc1 (stereo not drawn) |  |
| < 5.5 | < 5.5 | < 5.5 | < 5.5 | < 5.5 | < 5.5 | < 5.5 | Nc1ccc(-n2cc(-c3ccc4[nH]c5ccccc5c4c3)nn2)cc1 |  |
